Source: PubChem BioAssay
The list is not random: actives were taken first. Their share in the collection is about 2.3%.
Rtt109 HAT inh = inhibitors of C. albicans Rtt109/Vps75 HAT, primary screen, biochemical, ThioGlo CoA-SH fluorescence, plate reader; inhibition, % at 34.9 µM; 0.16% of 330,000 active; AID 540336, 2011; purified Rtt109/Vps75, 4 h; Histone acetyltransferase RTT109 (Candida albicans (strain SC5314 / ATCC MYA-2876)), …;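 active means inhibition of at least 50% in every replicate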
Target sequence (Q5AAJ8 whole entry, looked up): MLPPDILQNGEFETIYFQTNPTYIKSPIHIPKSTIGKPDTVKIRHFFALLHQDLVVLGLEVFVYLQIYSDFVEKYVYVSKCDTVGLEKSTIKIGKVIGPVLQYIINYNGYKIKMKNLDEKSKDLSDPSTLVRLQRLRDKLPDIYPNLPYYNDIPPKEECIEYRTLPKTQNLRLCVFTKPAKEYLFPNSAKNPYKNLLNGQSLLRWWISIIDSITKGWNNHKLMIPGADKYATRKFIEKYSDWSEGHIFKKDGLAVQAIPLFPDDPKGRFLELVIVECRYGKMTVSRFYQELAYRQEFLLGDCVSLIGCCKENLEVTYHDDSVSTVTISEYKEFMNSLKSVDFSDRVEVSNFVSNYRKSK
PAX8 reporter = inhibitors of PAX8-driven TPO luciferase reporter, primary screen, RMG-I cells, single concentration | SteadyGlo, 24 h | inhibition, % at 12.6 µM | 1.2% of 360,000 active | AID 652154, 2013;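 active means mean replicate inhibition at least 60% with every replicate also reaching 60%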;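 further: luciferase light reporting Pax8 driven TPO promoter activity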
Glyco luc inh = increase of ERlucT glycosylation luciferase signal, primary screen, N-linked glycosylation inhibitor project, D54 ERlucT cells, luminescence, set 2; D54 ERlucT glycosylation luciferase reporter, 24 h; percent of 100 nM tunicamycin response; reporter increase, % at 12.5 µM; 0.23% of 360,000 active;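 active means mean luciferase reporter signal, scaled so untreated is 0 and the glycosylation-blocking control 100, at or above a set limit in every replicate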;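 further: luciferase carries N-glycosylation sites so blocking glycosylation raises the light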
PfHsp90 set2 = growth inhibition of PfHsp90-expressing yeast, primary screen, antimalarial PfHsp90 inhibitor project, S. cerevisiae, BacTiter-Glo luminescence, single point, set 2; BacTiter-Glo ATP, 48 h; yeast lacking PDR1 and PDR3 efflux regulators; inhibition, % at 9.4 µM; 0.32% of 310,000 active;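 active means every replicate shows inhibition above about 80%, whatever the replicate mean, limit read from the data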
Arrestin-AP2 inh = inhibitors of beta-arrestin/AP2 binding, primary screen, biochemical, GPCR trafficking, flow cytometry; beta-arrestin 1 C-terminal peptide binding to AP2 beta2-adaptin appendage (human); FITC-arrestin peptide / GST-AP2 beads; AP2 beta2 appendage carries R879A mutation; inhibition, % at 10 µM; 0.31% of 340,000 active; AID 504490, 2011;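 active means inhibition above a set limit, near 3 SD of compounds lacking own fluorescence, cut at about 54% in these data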
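Material – GST-tagged AP2 beta2-adaptin appendage (R879A) on 4 µm glutathione beads · Probe or stimulus – fluorescein-tagged arrestin peptide at 50 nM final · Timing – 12 min plus 1 h, RT · Detection – bead flow cytometry, FITC channel · Read-out basis – inhibition as reduced fluorescein signal on beads, percent · Medium – PBS plus Tween 20 (0.05%) and BSA (0.1%)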
HIV Env fusion = inhibitors of HIV-1 Env-driven cell-cell fusion, primary screen, HeLa-JRFL effector, CEM21 target cells, luciferase. inhibition, % at 12.3 µM. 1.1% of 360,000 active. AID 651610, 2012;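 active means mean replicate inhibition score of at least 50 and every replicate individually at or above 50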
A number is an active result; [ ] = dose if it differs, or a comment.

Screening CN1C(=O)c2cc(NC(=O)c3cccs3)ccc2OC[C@@H]2O[C@@H](CC(=O)NCCN3CCCCC3)CC[C@H]21 returned PAX8 reporter inactive and HIV Env fusion inactive.
Screening CN1c2ccc(-c3cccc(F)c3)cc2[C@H]2[C@H](CCN2C(=O)C2CC2)[C@@H]1CO returned PAX8 reporter inactive.
`C/C(CC(=O)Nc1cc(C)ccn1)=N\NC(=O)c1cccc(C)c1O` gave Rtt109 HAT inh inactive, PAX8 reporter inactive, Glyco luc inh inactive, PfHsp90 set2 101, Arrestin-AP2 inh inactive and HIV Env fusion inactive.
Screening CCCC#Cc1cnc2c(c1)C(=O)N([C@@H](C)CO)C[C@H](C)[C@@H](CN(C)C(=O)c1ccc3c(c1)OCO3)O2 returned HIV Env fusion inactive.
Screening C[C@@H]1CCCCO[C@H](CN(C)S(=O)(=O)c2ccc(Cl)cc2)[C@H](C)CN([C@@H](C)CO)C(=O)c2cc(NC(=O)Nc3ccc(F)cc3)ccc2O1 returned PAX8 reporter 70 and HIV Env fusion inactive.
For C[C@@H]1CN([C@H](C)CO)C(=O)c2cc(-c3cccnc3)cnc2O[C@@H]1CN(C)C(=O)Nc1ccccc1 the results were PAX8 reporter inactive.
`O=C1C=CC(=Nc2ccc3c(c2)C(=O)c2ccccc2-3)O1` gave Rtt109 HAT inh inactive, PAX8 reporter inactive, Glyco luc inh inactive, Arrestin-AP2 inh inactive and HIV Env fusion inactive.
`CN(CCCC(=O)Nc1ccncc1)S(=O)(=O)c1ccc(Cl)cc1` gave Rtt109 HAT inh inactive, PAX8 reporter inactive, Glyco luc inh inactive, PfHsp90 set2 inactive, Arrestin-AP2 inh inactive and HIV Env fusion 66.1.
CC(C)(C)c1ccc(C(=O)Nc2sc3c(c2C(=O)O)CCC3)cc1 was read as Rtt109 HAT inh inactive, PAX8 reporter 80, Glyco luc inh inactive, PfHsp90 set2 inactive, Arrestin-AP2 inh inactive and HIV Env fusion 81.
Screening C[C@@H]1CN([C@@H](C)CO)C(=O)Cc2cc(NC(=O)c3ccncc3)ccc2O[C@@H]1CN(C)S(C)(=O)=O returned PAX8 reporter inactive and HIV Env fusion inactive.
For COc1ccc(NC(=O)Nc2ccc3c(c2)[C@H]2C[C@H](CC(=O)NCc4ccccc4F)O[C@H](CO)[C@H]2O3)cc1 the results were PAX8 reporter inactive and HIV Env fusion inactive.
COc1cccc2c1C(=O)c1c(O)c3c(c(O)c1C2=O)CC(O)(C(=O)CO)CC3OC1CC(N(C)C)C(O)C(C)O1 (centres undefined) was read as Rtt109 HAT inh inactive, PAX8 reporter 112, Glyco luc inh inactive, PfHsp90 set2 106, Arrestin-AP2 inh inactive and HIV Env fusion 59.
Screening C[C@H](CO)N1C[C@H](C)[C@@H](CN(C)Cc2ccccc2)Oc2ccc(NS(=O)(=O)c3ccccc3)cc2C1=O returned PAX8 reporter inactive and HIV Env fusion inactive.
Cc1cccc([C@@H]2[C@@H]3C(=O)N(Cc4ccccc4)C(=O)[C@@H]3[C@]3(CC(C)C)C(=O)N(c4cccc(Cl)c4)C(=O)N23)c1 was read as Rtt109 HAT inh inactive, PAX8 reporter inactive, Glyco luc inh inactive, PfHsp90 set2 inactive, Arrestin-AP2 inh inactive and HIV Env fusion 55.
N#Cc1c(N)n(CCc2ccc(F)cc2)c2nc3ccccc3nc12 was read as Rtt109 HAT inh inactive, Glyco luc inh 58, PfHsp90 set2 inactive and Arrestin-AP2 inh inactive.
For O=C(N/N=C/c1ccc(OC(=O)c2ccccc2)cc1)c1cccnc1 the results were Rtt109 HAT inh inactive, PAX8 reporter inactive, Glyco luc inh inactive, PfHsp90 set2 inactive, Arrestin-AP2 inh inactive and HIV Env fusion 57.
Screening C[C@@H]1CN([C@@H](C)CO)C(=O)c2cc(NC(=O)NC3CCCCC3)ccc2O[C@@H](C)CCCCO[C@@H]1CN(C)S(=O)(=O)c1cn(C)cn1 returned PAX8 reporter inactive and HIV Env fusion inactive.
Screening Cc1ccc(S(=O)(=O)NCCNC(=O)c2cc(OCC(F)(F)F)ccc2OCC(F)(F)F)cc1 returned Rtt109 HAT inh inactive, PAX8 reporter inactive, Glyco luc inh inactive, Arrestin-AP2 inh inactive and HIV Env fusion 96.
`CCOc1ccccc1N(C(=O)CNC(=O)c1ccco1)C(C(=O)NC1CCCC1)c1cccnc1` (centres undefined) gave Rtt109 HAT inh inactive, PAX8 reporter inactive, Glyco luc inh inactive, PfHsp90 set2 inactive, Arrestin-AP2 inh inactive and HIV Env fusion 77.
Screening C[C@@H]1CN([C@@H](C)CO)C(=O)Cc2cc(NC(=O)Cc3ccccc3)ccc2O[C@H]1CN(C)Cc1ccc(Oc2ccccc2)cc1 returned PAX8 reporter 72 and HIV Env fusion inactive.
O=C(NCC[C@@H]1CC[C@@H](NS(=O)(=O)c2ccccc2F)[C@@H](CO)O1)c1ccc(F)cc1 was read as PAX8 reporter inactive and HIV Env fusion 61[16.7 µM].
O=C(Nc1nccs1)c1cc(Cl)ccc1[N+](=O)[O-] was read as Rtt109 HAT inh inactive, PAX8 reporter inactive, Glyco luc inh inactive, PfHsp90 set2 inactive and HIV Env fusion inactive.
For COc1ccc(S(=O)(=O)NCCc2ccc(F)cc2)cc1 the results were Rtt109 HAT inh inactive, PAX8 reporter inactive, Glyco luc inh inactive, Arrestin-AP2 inh inactive and HIV Env fusion inactive.
COc1cccc(N(C(=O)c2snc(C(N)=O)c2N)C(C(=O)NCC2CCCO2)c2cccs2)c1 (centres undefined) was read as Rtt109 HAT inh inactive, PAX8 reporter inactive, Glyco luc inh inactive, PfHsp90 set2 inactive, Arrestin-AP2 inh inactive and HIV Env fusion inactive.
For COc1cccc(/C=N/Nc2ncnc(N)c2[N+](=O)[O-])c1OC the results were Rtt109 HAT inh inactive, Glyco luc inh inactive, PfHsp90 set2 inactive and Arrestin-AP2 inh inactive.
Cc1cc(C(=O)NN=Cc2c(C)[nH]c3ccccc23)c(C)o1 was read as Rtt109 HAT inh inactive, PAX8 reporter inactive, Glyco luc inh inactive, PfHsp90 set2 inactive and Arrestin-AP2 inh inactive.
